The sample as a whole holds a higher share of hits than the screen did.
Lipid droplet: modulators of hepatic lipid droplet formation. 240,000 compounds, 0.4% hits. inhibition, % at 6.5 µM. AML12 mouse hepatocytes, oleate lipid droplets, BODIPY imaging;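 active means lipid droplet intensity inhibited by at least 50%, with more than 500 cells counted; inconclusive means wells with under 300 cells, treated as cytotoxic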
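Assay system: AML12 mouse liver cells | Compound: 6.5 µM single-point dosing | Schedule: Overnight exposure | Technique: Fluorescence imaging, 20x objective, two fields per well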
Redox H2O2 prof: compounds producing H2O2 with reducing agent – biochemical, NIH compound library profiling, artefact control for MLSCN library redox annotation, primary screen. DTT-dependent redox cycling H2O2, phenol red/HRP absorbance; 100% = 100 µM peroxide control, 0% = buffer. activation, % at 10 µM. 200,000 compounds, 0.03% hits;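 active means activation of at least 50% relative to the plate's high and low controls in the primary single-dose screen; inactive means activation below 50%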;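 further: compound incubated with DTT at 0.8 mM final as the reducing agent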
Lmaj promast: inhibitors of Leishmania major promastigote growth; Leishmania major promastigotes, resazurin fluorescence viability; inhibition, % at 10 µM; 200,000 compounds, 9% hits; in the data active means inhibition above about 50%;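 further: promastigotes grown with compound for 44 hours at 28 °C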
MPTP block: permeability transition pore inhibition. isolated mouse mitochondria, Ca2+ swelling absorbance, 30 min. inhibition, % at 10 µM. 360,000 compounds, 1.4% hits. AID 602449;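 active means inhibition of 50% or more, scaled per plate between neutral and stimulator controls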;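 further: 0% = DMSO wells given calcium and 100% = 1 mM EGTA wells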
T cruzi inh: blocks replication of Trypanosoma cruzi. T. cruzi beta-gal in NIH3T3, luminescence, 90 h. inhibition, % (test concentration not listed). 300,000 compounds, 1.4% hits;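 active means mean inhibition across valid replicates above about 55%, limit read from the data; inconclusive means mean below that limit but half or more replicates reach it; inactive means mean below it, under half of replicates reach it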;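 further: signal also drops with host cell toxicity which is not excluded here; 0% = plate median of DMSO wells and 100% = zero luminescence signal; higher percent means less beta-gal luminescence so fewer parasites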
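assay system = mouse NIH/3T3 fibroblasts infected with β-gal-expressing T. cruzi Tulahuen C4 | input = 5,000 NIH/3T3 host cells per well | buffer or medium = DMEM plus 2% FBS | timing = 3 h host attachment, then at least 90 h co-culture | measured by = GalScreen luminescence, 60 min | evaluation = luminescence reflecting intracellular parasite burden, expressed as percent inhibition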
Rh123 counter: Rhodamine 123 counter-screen of mitochondrial pore hits. shares compounds with MPTP block. 5,000 compounds, 78% hits. inhibition, % at 10 µM. isolated mitochondria, membrane potential, Rhodamine 123 fluorescence. AID 624504; in the data active means inhibition above about 22%;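 further: 0% = DMSO vehicle and 100% = positive control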
MPTP abs DR: MPTP inhibition, dose response swelling confirmation | shares compounds with MPTP block | 780 compounds, 58% hits | IC50, µM | isolated mitochondria swelling, absorbance; in the data active means IC50 below about 20 µM
MPTP counter DR: counter-screen for mitochondrial permeability transition pore inhibitors, dose response | shares compounds with MPTP block | IC50, µM | 780 compounds, 49% hits | AID 651564 | isolated mitochondria counterscreen, fluorescence read-out; in the data active means IC50 below about 80 µM
The depositor's hits bear a star; i = inactive; u = inconclusive; x = not tested or not shown.

SMILES	Lipid droplet	Redox H2O2 prof	Lmaj promast	MPTP block	T cruzi inh	Rh123 counter	others
Cc1ccc(C2(CCNC(C)c3cccs3)CCOC(C(C)C)C2)cc1 (stereo not drawn)	x	4	38	91*	34	-14	MPTP abs DR=12*;MPTP counter DR=59*
CN(C)C(CNc1ccc(C(F)(F)F)cc1[N+](=O)[O-])c1ccccc1 (stereo not drawn)	-4	x	x	62*	37	1	MPTP abs DR=>100;MPTP counter DR=>80
CCc1ccc(-c2cc(C(=O)N/N=C/c3c[nH]c4ccccc34)[nH]n2)cc1	2	-1	27	-2	-7	x
COc1ccc(Cc2nc3ccc(C(=O)N(C)C(C)c4ccon4)cc3o2)cc1 (stereo not drawn)	-2	x	x	1	-3	x
CCc1ccc(Nc2n[n+](-c3ccccc3)c(-c3ccc(N(CC)CC)cc3)s2)cc1	-47	x	x	96*	58*	114*
COc1ccc(C(CNC(=O)c2oc3ccc(Br)cc3c2C)N2CCCCC2)cc1 (stereo not drawn)	-3	0	60*	86*	55*	-11	MPTP abs DR=16*;MPTP counter DR=>80
CC(=O)c1c(C)[nH]c(C(=O)Nc2nc(C)cs2)c1C	4	0	3	2	-2	x
CCN(Cc1ccccc1)S(=O)(=O)c1ccc(OC)c2ncccc12	-2	x	x	5	10	x
Cc1ccc([N+](=O)[O-])cc1NC(=O)C(Sc1ccccc1)c1ccccc1 (stereo not drawn)	-26	0	-5	94*	-1	79*
O=C(COc1ccc2ccccc2c1)Nc1ccncc1	3	0	-1	98*	-22	100*
O=C(COC(=O)Cc1c(Cl)cccc1Cl)Nc1ccc(OC(F)(F)F)cc1	10	0	-4	66*	0	73*
N#Cc1cccc(NC(=S)Nc2ccccc2)c1	15	0	38	82*	15	90*
CCOC(=O)C1(CC2CCCCO2)CCN(C(=O)Nc2ccc3c(c2)OCO3)CC1 (stereo not drawn)	-2	-1	-3	-1	-11	x
C=CCc1cccc(/C=C/c2cc(=O)c3ccccc3[nH]2)c1O	-2	1	0	60*	-17	50*
Cc1ccccc1NC(=O)CSc1nnc(-c2ccccc2)n1-c1ccccc1	x	2	8	-1	-6	x
CC(C)[C@@H](CO)NC(=O)[C@H]1O[C@@H](n2cnc3c(N)ncnc32)[C@H](O)[C@@H]1O	x	x	x	0	x	x
N=C1/C(=C\c2coc3ccccc3c2=O)C(=O)N=C2SC(c3ccncc3)=NN12	-12	x	x	94*	-13	64*
Cc1c(O)ccc2c(CN(C)Cc3ccccc3)cc(=O)oc12	-21	x	x	84*	2	62*
CN1CCN(c2ncnc3c2ncn3[C@H]2CN(Cc3ccc(C(=O)O)cc3)C[C@@H](CO)O2)CC1	x	x	x	-1	x	x
CCc1ccc(C2C(C#N)=C(N)SC(N)=C2C#N)s1	x	2	2	77*	-12	56*
CC(C)(C)C(=O)NC(=S)NNC(=O)c1sc2ccccc2c1Cl	-22	-1	24	61*	43	21*
COc1ccc(C)cc1S(=O)(=O)N1CCCC(C(=O)N2CCN(c3ccccc3F)CC2)C1 (stereo not drawn)	-8	x	x	1	20	x
Cc1[nH]c2ccccc2c1C(=O)CN1CCN(C/C=C/c2ccccc2)CC1	x	-3	83*	65*	32	-9	MPTP abs DR=17*;MPTP counter DR=52*
CN1CCN(c2ccc(-c3cccc(NC(=O)COc4ccc(Cl)cc4Cl)c3)nn2)CC1	x	x	x	74*	54	-16	MPTP abs DR=19*;MPTP counter DR=>80
O=C(Cc1ccc(S(=O)(=O)N2CCOCC2)s1)Nc1cc(C(F)(F)F)cc(C(F)(F)F)c1	x	x	x	69*	x	78*
SMILES	Lipid droplet	Redox H2O2 prof	Lmaj promast	MPTP block	T cruzi inh	Rh123 counter	others
CC(=O)Nc1cccc(-c2cnc(N)c(C(=O)c3cccnc3)n2)c1	x	x	x	0	x	x
O=C(O)CCCCCCCCCCCc1ccccc1	8	0	-1	-2	-15	x
Cc1cccc(NC(=S)NNC(=O)COc2ccc(Cl)cc2Cl)c1	-14	0	1	55*	-12	52*
O=C(Nc1ccc(Cl)cc1)c1ccc(-n2cccn2)c([N+](=O)[O-])c1	4	2	-1	73*	29	66*
CCNC(=S)Nc1ccc(Cl)cc1Cl	-8	0	-11	0	-15	x
COC(=O)Cc1ccc(NC(=S)NCCC(C)C)cc1	-8	0	-6	4	24	x
O=C(Nc1ccc(OC(F)(F)F)cc1)Nc1cccc([N+](=O)[O-])c1	17	0	100*	75*	47	64*
Cc1ccc(NC(=O)Nc2cnccn2)cc1	0	x	x	1	-1	x
CCCC(NCC(O)COc1ccc(-c2ccccc2)cc1)c1ccccc1 (stereo not drawn)	-21	0	82*	55*	66*	5	MPTP abs DR=4*;MPTP counter DR=48*
Cc1ccc(CC(=O)NC2CCN(Cc3ccccc3)CC2)cc1	-1	x	x	2	34	x
Oc1ccc(Br)cc1C=Nc1ccc(Cl)cc1	-7	2	12	3	-18	x
COC(=O)c1oc2ccccc2c1NC(=O)CN1CCCC1	x	-2	-7	0	-18	x
CCOC(=O)c1cnc(-c2ccccc2O)nc1Cl	-2	1	5	1	5	x
CCOC(=O)[C@]12CCCC=C1N(Cc1cccc3ccccc13)C(=O)[C@H](CC(=O)N1CCSCC1)C2	x	x	x	-2	x	x
COc1cccc(CNC(=O)CCSCc2ccccc2F)c1	-30	0	-13	-1	-16	x
CC(C)OC(=O)c1cc(NC(=S)Nc2ccc([N+](=O)[O-])cc2)cc(C(=O)OC(C)C)c1	-6	0	100*	97*	5	100*
CC1(Cc2cc(Cl)ccc2C(F)(F)F)C(=O)Nc2ccc(OC(F)(F)F)cc21 (stereo not drawn)	x	x	x	5	x	x
O=C(Nc1cccc(C(F)(F)F)c1)N1CCC(c2nc(-c3ccc(F)cc3)no2)CC1	-52	2	4	77*	53	89*
O=c1oc2cc(Oc3c([N+](=O)[O-])cc(C(F)(F)F)cc3[N+](=O)[O-])ccc2c2c1CCCC2	x	-1	13	86*	12	89*
Cc1oc(S(=O)(=O)N2CCCCC2)cc1NC(=O)Nc1ccccc1	11	x	x	51*	3	54*
CC1=C(C(=O)N2CCOCC2)CC(CC(=O)NCCc2ccccn2)C(=O)N1Cc1ccccc1 (stereo not drawn)	x	x	x	-2	x	x
Cc1cc(C)c2cc(CN(CCO)C(=O)Nc3ccc(Cl)cc3)c(=O)[nH]c2c1	-39	-1	8	x	49	x
O=C(Cc1ccc(F)cc1)Nc1nc(-c2ccc(F)c(F)c2)cs1	x	x	x	59*	14	86*
O=C(NCCCN1CCOCC1)c1cc2cc(Br)ccc2oc1=O	x	0	15	-1	-5	x
CSCCC(NC(=O)COc1ccccc1)C(=O)N(C)Cc1ccc(SC)cc1 (stereo not drawn)	x	x	x	-1	x	x
O=C(NCc1ccccc1)C1CCCN(C(=O)c2ccc(F)cc2)C1 (stereo not drawn)	x	x	x	-1	x	x
CCOc1ccc(C(=O)Nc2ccc(N3CCN(C)CC3)cc2)cc1Br	x	0	12	60*	33	-15	MPTP abs DR=18*;MPTP counter DR=>80
Cc1cc(O)c2c(c1)CC1C3CCC4CC(=O)CCC4(C)C3CC(=O)C21C (stereo not drawn)	x	x	x	0	x	x
NC(=S)NNc1ccnc2cc(Cl)ccc12	-8	0	18	-2	-6	x
